The source of these data is ChEMBL document CHEMBL1144718, “Novel 3-aroylpyrazolo[5,1-c][1,2,4]benzotriazine 5-oxides 8-substituted, ligands at GABAA/benzodiazepine receptor complex: synthesis, pharmacological and molecular modeling studies” (Bioorg Med Chem, 2008).

The source made the active and inactive calls. The calls are words filed in the database; no cut-off is given here.

The nature of experiment [1]: Displacement of [3H]flumazenil from GABAA/BzR complex in bovine cerebral cortex membrane. Type of experiment: cell membranes, Bos taurus. Put shortly:
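Bovine cerebral cortex membranes in 50 mM Tris-citrate pH 7.4 incubated with [3H]Ro15-1788 (1–2 nM) for 1 h at 4 °C to equilibrium; nonspecific binding with 10^-5 M diazepam; DMSO ≤1%. Ki from ≥6 concentrations (10^-9–10^-5 M) by curve fitting and Cheng–Prusoff; percent inhibition at 10 µM; five determinations, triplicate.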
In general terms: Loss of bound radioactivity is the signal in a displacement assay; it reports binding, not function.

The test system of experiment [2] is Mus musculus. Put plainly: Anticonvulsant activity against pentylenetetrazole-induced seizure in CD1 Albino mouse assessed as shock latency at 1 mg/kg, ip after 20 mins. Type of experiment: functional, organism-based. On the set-up: dose 1 mg/kg. Put shortly:
(§1)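 In male CD-1 mice (22–24 g), drug in saline was given ip at 10 ml/kg; the test ran 20 min later. PTZ 90 mg/kg sc was the convulsant. Latency (s) to shock and to convulsions was scored, and clonic generalized convulsions were counted over 30 min. Significance was set at P < 0.05 versus controls.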

Experiment [3] relates to Mus musculus. Put plainly: Sedative activity in CD1 albino mouse assessed as reduction of spontaneous motility at 3 mg/kg, ip after 20 mins by hole-board test. On the set-up: dose 3 mg/kg. Type of experiment: functional, organism-based. Put shortly: (§2)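 Hole-board test in male CD-1 mice (22–24 g) after an ip dose in saline (10 ml/kg). Each mouse explored the panel and holes alone for 5 min. Spontaneous motility was scored as panel movements and curiosity as exploration of the holes.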

The subject of experiment [4] is Mus musculus. In words: Sedative activity in CD1 albino mouse assessed as reduction of curiosity at 3 mg/kg, ip after 20 mins by hole-board test. On the set-up: dose 3 mg/kg. Type of experiment: functional, organism-based. Summed up:
as §2

In experiment [5] the test system is Mus musculus. In words: Anticonvulsant activity against pentylenetetrazole-induced seizure in CD1 Albino mouse assessed as convulsant latency at 1 mg/kg, ip after 20 mins. The class given is functional, organism-based. On the set-up: dose 1 mg/kg. Summed up:
as §1

Experiment [6] deals with Mus musculus. Put plainly: Amnesic activity in CD1 albino mouse at 1 mg/kg, ip. Type of experiment: functional, organism-based. On the set-up: dose 1 mg/kg. Put shortly: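 Male CD-1 mice (22–24 g) given drug ip in 0.9% saline at 10 ml/kg. Passive-avoidance training followed treatment, and retention was tested 24 h later. Read-out was latency to enter the dark compartment in both sessions, capped at 60 s (training) and 180 s (retention). Means ± SEM of 15–18 mice.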

With `O=C(c1cccs1)c1cnn2c1n[n+]([O-])c1ccc(Cl)cc12`, the Ki (usually a dissociation constant, usually derived from enzyme kinetics or from competition with a known ligand) in experiment [1] came out at 62 nM.

Regarding `O=C(c1ccc[nH]1)c1cnn2c1n[n+]([O-])c1ccc(Oc3ccccc3)cc12`, the Ki in experiment [1] was 276 nM.

For `O=C(c1ccco1)c1cnn2c1n[n+]([O-])c1ccc(Oc3ccccc3)cc12`, in experiment [1], the affinity corresponds to a Ki of 7 nM.

As to `O=C(c1ccc2c(c1)OCO2)c1cnn2c1n[n+]([O-])c1ccc(Cl)cc12`, the Ki in experiment [1] was found to be 2900 nM.

In the case of `CCOc1ccc2c(c1)n1ncc(C(=O)c3cccnc3)c1n[n+]2[O-]`, affinity in experiment [1] was put at a Ki of 2000 nM.

Regarding `O=C(c1ccco1)c1cnn2c1n[n+]([O-])c1ccc(OCc3ccccc3)cc12`, the Ki in experiment [1] was 1.4 nM.

For the compound `Cn1cccc1C(=O)c1cnn2c1n[n+]([O-])c1ccc(Cl)cc12`, the Ki in experiment [1] was 5200 nM. This Ki lies about 3700-fold higher than the previous one.

In turn, `CC(=O)c1cnn2c1n[n+]([O-])c1ccc(Oc3ccccc3)cc12` yielded a Ki in experiment [1] of 53 nM.

In the case of `CCOc1ccc2c(c1)n1ncc(C(=O)c3ccc[nH]3)c1n[n+]2[O-]`, the Ki in experiment [1] is 1840 nM.

In turn, `CCOc1ccc2c(c1)n1ncc(C(=O)c3ccc(OC)cc3)c1n[n+]2[O-]` registered a Ki in experiment [1] of 919 nM. Compared with the last compound, the Ki is about 2-fold lower.

As to `O=C(c1ccccc1)c1cnn2c1n[n+]([O-])c1ccc(Cl)cc12`, the affinity in experiment [1], expressed as Ki, was 3490 nM.

`O=C(c1ccc[nH]1)c1cnn2c1nnc1ccc(Cl)cc12` showed a Ki in experiment [1] of 1940 nM.

`COc1ccccc1C(=O)c1cnn2c1n[n+]([O-])c1ccc(Cl)cc12`: affinity in experiment [1] was put at a Ki of 4200 nM.

`CN1C(=O)CN=C(c2ccccc2)c2cc(Cl)ccc21` [DIAZEPAM] registered a Ki in experiment [1] of 10 nM. Besides, the outcome in experiment [2] and in experiment [5] was inactive. The outcome in experiment [3], in experiment [4] and in experiment [6] was Active.

`CCOc1ccc2c(c1)n1ncc(C(=O)c3cccs3)c1n[n+]2[O-]` came in with a Ki in experiment [1] of 45 nM.
